Measured values as given in ChEMBL document CHEMBL4330069, “Boosting the efficacy of anti-MRSA β-lactam antibiotics via an easily accessible, non-cytotoxic and orally bioavailable FtsZ inhibitor” (Eur J Med Chem, 2019).
Active and inactive are the calls of the source. The calls are words filed in the database; no cut-off is given here.

What was measured:
Staphylococcus aureus [1] = test: Antibacterial activity against multidrug-resistant Staphylococcus aureus ATCC 43300 infected in BALB/C mouse assessed as mouse survival at 50 mg/kg, ip bid measured after 5 days relative to control; type: functional
[2] = biological target: T1, Cell division protein FtsZ (Staphylococcus aureus) (UniProt P0A031); test: Inhibition of Staphylococcus aureus N-terminal 6His-tagged FtsZ polymerization expressed in Escherichia coli BL21 (DE3)
T1 sequence (whole entry): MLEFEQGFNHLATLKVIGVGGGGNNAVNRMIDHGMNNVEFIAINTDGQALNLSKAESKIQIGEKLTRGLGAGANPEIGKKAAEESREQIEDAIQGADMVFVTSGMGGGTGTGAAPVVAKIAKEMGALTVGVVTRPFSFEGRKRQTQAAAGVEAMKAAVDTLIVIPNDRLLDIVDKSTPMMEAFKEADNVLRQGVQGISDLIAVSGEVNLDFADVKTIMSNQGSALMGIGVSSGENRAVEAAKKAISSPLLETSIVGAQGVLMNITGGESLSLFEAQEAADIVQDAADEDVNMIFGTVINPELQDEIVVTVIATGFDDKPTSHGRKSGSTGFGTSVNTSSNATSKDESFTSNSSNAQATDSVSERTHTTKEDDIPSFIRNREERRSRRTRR
How it was run: (§1)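 Purified S. aureus FtsZ polymerization with GTP, followed as light scattering (absorbance 600 nm) over time. Compound was tested at 12.5–100 µM against a 1% DMSO vehicle, and inhibition was read at 500 s. Triplicate.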

[3] = biological target: T1, Cell division protein FtsZ (Staphylococcus aureus); test: Inhibition of Staphylococcus aureus N-terminal 6His-tagged FtsZ polymerization expressed in Escherichia coli BL21 (DE3) at 25 uM relative to control; how it was run: as §1
[4] = biological target: T1, Cell division protein FtsZ (Staphylococcus aureus); test: Inhibition of Staphylococcus aureus N-terminal 6His-tagged FtsZ polymerization expressed in Escherichia coli BL21 (DE3) at 50 uM relative to control; how it was run: as §1
[5] = biological target: T1, Cell division protein FtsZ (Staphylococcus aureus); test: Inhibition of Staphylococcus aureus N-terminal 6His-tagged FtsZ polymerization expressed in Escherichia coli BL21 (DE3) at 100 uM relative to control; how it was run: as §1
[6] = biological target: T1, Cell division protein FtsZ (Staphylococcus aureus); test: Inhibition of Staphylococcus aureus N-terminal 6His-tagged FtsZ polymerization expressed in Escherichia coli BL21 (DE3) assessed as reduction in filament formation in presence of GTP by TEM analysis
How it was run: (§2)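 Purified S. aureus FtsZ was incubated with GTP and compound at 0, 50 or 100 µM. Filaments were then imaged by transmission electron microscopy.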

[7] = biological target: T1, Cell division protein FtsZ (Staphylococcus aureus); test: Inhibition of Staphylococcus aureus N-terminal 6His-tagged FtsZ polymerization expressed in Escherichia coli BL21 (DE3) assessed as reduced strands at 100 uM in presence of GTP by TEM analysis; how it was run: as §2
[8] = biological target: T1, Cell division protein FtsZ (Staphylococcus aureus); test: Inhibition of Staphylococcus aureus N-terminal 6His-tagged FtsZ polymerization expressed in Escherichia coli BL21 (DE3) assessed as short strands at 100 uM in presence of GTP by TEM analysis; how it was run: as §2
[9] = biological target: T1, Cell division protein FtsZ (Staphylococcus aureus); test: Inhibition of Staphylococcus aureus N-terminal 6His-tagged FtsZ polymerization expressed in Escherichia coli BL21 (DE3) assessed as thin strands at 100 uM in presence of GTP by TEM analysis; how it was run: as §2
[10] = biological target: T1, Cell division protein FtsZ (Staphylococcus aureus); test: Inhibition of Staphylococcus aureus N-terminal 6His-tagged FtsZ polymerization expressed in Escherichia coli BL21 (DE3) assessed as single strands at 100 uM in presence of GTP by TEM analysis; how it was run: as §2
[11] = biological target: T1, Cell division protein FtsZ (Staphylococcus aureus); test: Inhibition of Staphylococcus aureus N-terminal 6His-tagged FtsZ GTPase expressed in Escherichia coli BL21 (DE3) at 100 uM
Staphylococcus aureus [12] = test: Antibacterial activity against Staphylococcus aureus ATCC BAA-41 at […] after 24 hrs by time kill assay; type: functional, organism-based
How it was run: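 Time-kill assay. S. aureus BAA-41 was grown in CA-MH broth to mid-log phase (OD595 0.8), then diluted to 5×10^5 CFU/mL. […] Samples were taken at 0–24 h and plated on drug-free CA-MH agar for 24 h. Triplicates.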

Staphylococcus aureus [13] = test: Synergistic bactericidal activity against Staphylococcus aureus ATCC BAA-41 at 1 to 16 times MIC in presence of methicillin up to 24 hrs by time kill assay; type: functional, organism-based
How it was run: (§3)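 Colony of strain grown 16 h in CA-MH broth at 37 °C with shaking, diluted 100-fold and grown to mid-log (OD595 0.8), then set at 5×10^5 CFU/mL. […] Sampled at 0, 2.5, 5, 7.5, 21, 24 h, diluted and plated on drug-free CA-MH agar, 24 h at 37 °C; triplicates.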

Staphylococcus aureus [14] = test: Synergistic antibacterial activity against Staphylococcus aureus ATCC BAA-41 at 1 to 16 times MIC in presence of methicillin after 21 hrs by time kill assay; type: functional, organism-based; how it was run: as §3

SMILES	Activity (Staphylococcus aureus [1])	inhibition [2]	inhibition [3]	inhibition [4]	inhibition [5]	inhibition [6]	inhibition [7]	inhibition [8]	inhibition [9]	inhibition [10]	inhibition [11]	Activity (Staphylococcus aureus [12])	Activity (Staphylococcus aureus [13])	Activity (Staphylococcus aureus [14])
CCCCCCCCCNc1ccc(F)c(C(N)=O)c1F.Cl	33%	–	–	–	–	–	–	–	–	–	–	–	–	–
CCCCCCCCCNc1ccc(F)c(C(N)=O)c1F	–	Dose-dependent effect	34%	39%	47%	Dose-dependent effect	Active	Active	Active	Active	inactive	inactive	Active	Active
